Data from ChEMBL document CHEMBL1144404, “Aminoimidazolylmethyluracil analogues as potent inhibitors of thymidine phosphorylase and their bioreductive nitroimidazolyl prodrugs” (J Med Chem, 2005).

B1: Thymidine phosphorylase (Escherichia coli K-12), P07650 (protein)
chain: MFLAQEIIRKKRDGHALSDEEIRFFINGIRDNTISEGQIAALAMTIFFHDMTMPERVSLTMAMRDSGTVLDWKSLHLNGPIVDKHSTGGVGDVTSLMLGPMVAACGGYIPMISGRGLGHTGGTLDKLESIPGFDIFPDDNRFREIIKDVGVAIIGQTSSLAPADKRFYATRDITATVDSIPLITASILAKKLAEGLDALVMDVKVGSGAFMPTYELSEALAEAIVGVANGAGVRTTALLTDMNQVLASSAGNAVEVREAVQFLTGEYRNPRLFDVTMALCVEMLISGKLAKDDAEARAKLQAVLDNGKAAEVFGRMVAAQKGPTDFVENYAKYLPTAMLTKAVYADTEGFVSEMDTRALGMAVVAMGGGRRQASDTIDYSVGFTDMARLGDQVDGQRPLAVIHAKDENNWQEAAKAVKAAIKLADKAPESTPTVYRRISE
B2: Thymidine phosphorylase (Homo sapiens), P19971 (protein)
chain: MAALMTPGTGAPPAPGDFSGEGSQGLPDPSPEPKQLPELIRMKRDGGRLSEADIRGFVAAVVNGSAQGAQIGAMLMAIRLRGMDLEETSVLTQALAQSGQQLEWPEAWRQQLVDKHSTGGVGDKVSLVLAPALAACGCKVPMISGRGLGHTGGTLDKLESIPGFNVIQSPEQMQVLLDQAGCCIVGQSEQLVPADGILYAARDVTATVDSLPLITASILSKKLVEGLSALVVDVKFGGAAVFPNQEQARELAKTLVGVGASLGLRVAAALTAMDKPLGRCVGHALEVEEALLCMDGAGPPDLRDLVTTLGGALLWLSGHAGTQAQGAARVAAALDDGSALGRFERMLAAQGVDPGLARALCSGSPAERRQLLPRAREQEELLAPADGTVELVRALPLALVLHELGAGRSRAGEPLRLGVGAELLVDVGQRLRRGTPWLRVHRDGPALSGPQSRALQEALVLSDRAPFAAPSPFAELVLPPQQ

Tests used:
[1] = substrate: O=c1[nH]c(=O)n([C@H]2C[C@H](O)[C@@H](CO)O2)cc1[N+](=O)[O-]; experiment: Michaelis-Menten constant against Escherichia coli thymidine phosphorylase
Outline: (§1)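 Continuous UV assay at 355 nm and 25 °C in 0.2 mL of 0.1 M potassium phosphate pH 7.4, using recombinant E. coli TP (ca. 0.00883 units per assay) added to start the reaction. Substrate is thymidine or 5-nitro-2'-deoxyuridine; phosphorolysis to 5-nitrouracil followed (εM 13300 M-1 cm-1 for substrate).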

[2] = substrate: Cc1cn([C@H]2C[C@H](O)[C@@H](CO)O2)c(=O)[nH]c1=O; experiment: (§2) Vmax against Escherichia coli thymidine phosphorylase; outline: as §1
[3] = substrate: O=c1[nH]c(=O)n([C@H]2C[C@H](O)[C@@H](CO)O2)cc1[N+](=O)[O-]; experiment: as §2; outline: as §1
[4] = substrate: O=c1[nH]c(=O)n([C@H]2C[C@H](O)[C@@H](CO)O2)cc1[N+](=O)[O-]; experiment: Michaelis-Menten constant against human thymidine phosphorylase
Outline: (§3)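 Recombinant human TP expressed in V79 Chinese hamster cells, 0.065 absorbance unit per assay. Continuous spectrophotometric assay at 355 nm, 25 °C, 0.1 M phosphate buffer pH 7.4, 0.2 mL total volume, with 5-nitro-2'-deoxyuridine as substrate; kinetic constants from initial rates.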

[5] = substrate: O=c1[nH]c(=O)n([C@H]2C[C@H](O)[C@@H](CO)O2)cc1[N+](=O)[O-]; experiment: Vmax against human thymidine phosphorylase; outline: as §3

| Protein | Km [1] | Vmax [2] | Vmax [3] | Km [4] | Vmax [5] |
| --- | --- | --- | --- | --- | --- |
| B1 | 230 µM | 1.15 mM/min | 0.013 mM/min | – | – |
| B2 | – | – | – | 160 µM | 0.0086 mM/min |
